From PMC7935409 (Investigative radiology, 2020)

Test system: Male Wistar rats
Test: DEN model of hepatic fibrosis and inflammation, body weight and liver histology
Format: in vivo, rat
Details: for collagen proportional area (CPA), Sirius Red: weekly 100 mg/kg i.p.
Outline: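 Male Wistar rats (190–220 g at start) got weekly i.p. DEN 100 mg/kg in PBS for 4 weeks, or PBS only as controls, and were sampled 1 or 7 days after the last dose. Formalin-fixed, paraffin-embedded 5 μm liver sections were stained with H&E, Sirius Red, and fibrin antibody (1:25). A pathologist scored modified Ishak HAI; CPA was the % Sirius Red area. Values are mean ± standard error, compared by t-test.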

CCN(CC)N=O [DEN, diethylnitrosamine]
HAI score for inflammation (0 – 4) (1 day post DEN): 3.54 ± 0.14 | fibrin immunostaining, area stained (1 day post DEN): 3.56 ± 1.35 | fibrosis Ishak score (0 – 6) (1 day post DEN): 3.62 ± 0.31 | collagen proportional area (CPA), Sirius Red (1 day post DEN): 3.14 ± 1.27% | HAI score for inflammation (0 – 4) (7 days post DEN): 1.61 ± 0.16 | fibrin immunostaining, area stained (7 days post DEN): 1.02 ± 0.58 | fibrosis Ishak score (0 – 6) (7 days post DEN): 3.82 ± 0.25 | collagen proportional area (CPA), Sirius Red (7 days post DEN): 3.30 ± 0.65%
